This is one part of a sample in which hits are shown more often than they occur.
bCat KO growth = primary screen for growth suppressors in beta-catenin knockout HCT116 cells (colon tumor, human) | HCT116 beta-catenin knockout viability, CellTiter-Glo, 60 h; stronger effect = lower value | viability, % at 10 µM | actives 1.5% (n = 140,000) | AID 818, 2007;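 active = viability at or under a set limit, the compound median less 4 SD, cut at about 6% in these data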
Fibroblast inh = antiproliferative effect on LL 47 fibroblasts – human, LL 47 cells, CellTiter-Glo luminescence, primary screen. LL 47 human lung fibroblast viability, ATP luminescence; stronger effect = lower value. viability, % at 10 µM. actives 1.1% (n = 85,000). AID 719, 2007;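 active = viability at or below 50% in the single dose screen; inactive = viability above 50%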;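 note: compound exposure lasted 72 h before the ATP readout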
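Signal: luminescent ATP detection, CellTiter-Glo; assay system: LL 47 human lung fibroblasts; input: 1,150 cells/well; incubation: overnight cell rest, 72 h compound treatment at 37 °C; measure: % viability versus median cells-only luminescence; medium: IMEM growth medium with 15% fetal bovine serum; dosing: compound addition at 0.1% DMSO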
HUVEC inhibit = inhibitors of HUVEC proliferation, primary screen, cell-based, 384-well. AID 648, 2007. viability, % at 10 µM (by protocol). actives 1.1% (n = 86,000). CellTiter-Glo luminescence, 72 h; stronger effect = lower value;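 active = viability at or below 30%; inactive = viability above 30%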
H69AR growth 86K = proliferation blockers of H69AR lung cancer cells, primary screen, cell-based, human, 86K library. H69AR lung tumor viability, ATP luminescence, 72 h; stronger effect = lower value. viability, % at 10 µM. actives 6% (n = 85,000). AID 598, 2007;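 active = viability at or below 40%; inactive = viability above 40%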;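 note: multidrug resistant small cell line overexpressing MRP-1 efflux transporter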
PTEN del growth = growth suppression of PTEN-null HCT116, primary screen, cell-based, CellTiter-Glo. HCT116 PTEN-null viability, 60 h; stronger effect = lower value. viability, % at 10 µM. actives 1.2% (n = 140,000);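 active = viability at or below a set limit, 4 SD under the median of all tested compounds, cut at about 3.7% in these data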;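 note: PTEN knockout HCT116 line with beta catenin targeted HCT116 as companion control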
Hits are given with their value; – = inactive; · = no result given.

SMILES | bCat KO growth | Fibroblast inh | HUVEC inhibit | H69AR growth 86K | PTEN del growth
COc1ccc(OC)c(Nc2cc(C)nc3nc(C)nn23)c1 | – | – | – | 22 | –
CC(C)=NOc1cc(NC(=O)CCl)cc([N+](=O)[O-])c1 | 3.3 | · | · | · | 3.0
c1ccc(N2CCN(c3nc(NCc4ccco4)c4ccccc4n3)CC2)cc1 | 2.4 | · | · | · | 3.1
CC(C)(C)OC(=O)N[C@@H](Cc1ccccc1)c1nnc(S(=O)(=O)Cc2cccc(F)c2)o1 | – | 20 | – | 1.0 | –
Cc1ccc(-c2nnc3ccc(SCC(=O)N4CCCc5ccccc54)nn23)cc1 | – | · | · | · | –
O=S(=O)(c1ccc2c(c1)OCCO2)N1CCC(c2nc3ccc(Cl)cc3[nH]2)CC1 | – | – | – | 15 | –
CCOc1ccccc1-c1nc(-c2ccc(NC(=O)Cc3ccccc3OC)cc2)no1 | – | – | – | – | –
O=C1c2cnc3nc(SCc4ccc(Cl)cc4)nn3c2CC2c3ccccc3CCN12 (configuration not stated) | – | · | · | · | –
CCCNC(=S)N1CCN(CC)CC1 | – | · | · | · | –
Cc1ccc(NC(=O)c2cc([N+](=O)[O-])ccc2NCc2cccnc2)cc1 | – | · | · | · | –
C=CCOc1ccc2nnc(C)n2n1 | – | · | · | · | –
COC(=O)/C(=C1/Oc2ccc(C(C)(C)C)cc2S1)C(F)(F)F | – | · | · | · | –
CCCOc1ccc2oc(=O)c3c(c2c1)CCCN3C(=O)CN1CCc2ccccc2C1 | – | – | – | 40 | –
Cc1ccc(NC(=O)CN(C)C(=O)Cn2ncc(Cl)c(Cl)c2=O)cc1 | 1.6 | · | · | · | 1.0
Cc1sc2nc(CN3CCOCC3)nc(NS(=O)(=O)c3ccccc3)c2c1C | – | – | – | – | –
Cc1cc(Cl)cc(Br)c1OCCCN1C(=O)NC(C)(C)C1=O | – | – | – | – | –
CCc1ccc(NC(=O)Cn2c(=O)n(CCCC(=O)NCc3ccco3)c(=O)c3ccccc32)cc1 | – | – | – | 30 | –
CCOC(=O)Cc1csc(NS(=O)(=O)c2ccc(F)cc2)n1 | – | · | · | · | –
C#CCn1c(=NC(=O)c2ccc(Cl)s2)sc2cccc(OC)c21 | 4.4 | – | – | 1.5 | –
COC(=O)c1ccc(NC(=O)CN(C2CCCCC2)S(C)(=O)=O)cc1 | – | – | – | 38 | –
Cc1cccc(C)c1NS(=O)(=O)c1ccc(NC(=O)c2ccc(Cl)c([N+](=O)[O-])c2)cc1 | 1.9 | · | · | · | 3.3
CC(=O)O[C@@]12CO[C@@H]1C[C@H](O)[C@@]1(C)C(=O)[C@H](O)C3=C(C)[C@@H](OC(=O)[C@H](O)[C@@H](NC(=O)OC(C)(C)C)c4ccccc4)C[C@](O)([C@@H](OC(=O)c4ccccc4)[C@H]21)C3(C)C | · | – | – | 22.9 | ·
O=C(Nc1nnc(-c2ccc3c(c2)CCCC3)o1)c1ccc(Cl)cc1Cl | – | – | 29 | – | –
N#Cc1c(-c2ccc(Br)cc2)cc(-c2cccnc2)nc1N | – | · | · | · | –
CCOC(=O)c1c(C)c(C(=O)Nc2ccccc2)c(C)n1CC | – | – | – | – | –
SMILES | bCat KO growth | Fibroblast inh | HUVEC inhibit | H69AR growth 86K | PTEN del growth
Cc1cc(NC(=O)CSc2nc(C3CCCCC3)nc3ccccc23)no1 | – | – | – | 19.6 | –
Cn1c(C(=O)Nc2ccc3c(c2)OCCO3)cc2c(=O)n(C)c3ccccc3c21 | – | – | – | 21 | –
CCCCCCCCC(=O)Nc1cc(C)ccc1OC | – | – | – | – | –
CN1CCN(Cc2cc(=O)oc3cc4c(cc23)CCC4)CC1 | – | – | – | – | –
COc1cc(/C=N/Nc2cccc(C)c2)ccc1OC(=O)c1ccco1 | – | · | · | · | –
Cc1cccc(OC(=O)n2c(=S)oc3cc(Cl)ccc32)c1 | – | · | · | · | –
C=CCn1c(=O)c(C(=O)Nc2nnc(C)s2)c(O)c2ccccc21 | · | – | – | – | ·
COc1cc2cc(C(c3nnnn3C3CCCC3)N3CCCCC3)c(=O)[nH]c2cc1OC (configuration not stated) | – | – | – | – | –
COc1cccc(C2CC(c3c(-c4ccccc4)c4cc(Cl)ccc4[nH]c3=O)=NN2S(C)(=O)=O)c1OC (configuration not stated) | – | – | – | 22 | –
Cc1ccccc1Oc1cc(-n2ncc(Cl)c(Cl)c2=O)ncn1 | 1.6 | · | · | · | 1.9

Assay outcomes (PubChem BioAssay)
